Source: ChEMBL document CHEMBL5303300, “EUbOPEN Chemogenomics Library - Multiplex” (2023)
“And” between values parts separate entries of the source, which are not always exact repeats. Equal entries are not always repeated.

How the values were obtained:
HEK-293T = assay: Multiplex assay against HEK293T; assay type: toxicity, cell-based; settings: human, number of replicates 2
Summary of the method: (§1)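 Imaging took place on a CQ1 microscope at 37°C and 5% CO2 once compound had been added to live cells stained at seeding with Hoechst33342, BioTracker Green Microtubule Cytoskeleton Dye, MitoTracker Red and Annexin V Alexa Fluor 680. CellPathfinder machine-learning gating classed cells as Hoechst high-intensity objects or normal cells, classed normal cells as having healthy, pyknosed or fragmented nuclei, and classed pyknosed cells as mitotic or apoptotic. Tubulin, mitochondrial-mass and membrane-permeability phenotypes are per cents of the healthy-nucleus cells.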

U2OS = assay: Multiplex assay against U2OS; assay type: toxicity, cell-based; settings: human, number of replicates 2; summary of the method: as §1
[1] = 24 h, 1 µM, compound concentration 1 uM
[2] = 24 h, 10 µM, compound concentration 10 uM
[3] = 48 h, 1 µM, compound concentration 1 uM
[4] = 48 h, 10 µM, compound concentration 10 uM
[5] = 12 h, 1 µM, compound concentration 1 uM
[6] = 12 h, 10 µM, compound concentration 10 uM

Question: Which results are given for `COC(=O)c1ccc2c(c1)NC(=O)/C2=C(\Nc1ccc(-c2nccn2C)cc1)c1ccccc1`?
Answer: Population Mitotic Cells (%) (HEK-293T; [1]): 69% and 68%; Population Normal (%) (HEK-293T; [1]): 93% and 92%; Population Pyknosed Nuclei (%) (HEK-293T; [1]): 6% and 8%; Population Tubulin-Different-Phenotype (%) (HEK-293T; [1]): 35% and 36%; Total Cell Count (HEK-293T; [1]): 1123 and 936; Population Apoptotic (%) (HEK-293T; [2]): 55% and 74%; Population Fragmented Nuclei (%) (HEK-293T; [2]): 6% and 5%; Population Healthy Nuclei (%) (HEK-293T; [2]): 79% and 80%; Population Hoechst High Intensity Objects (%) (HEK-293T; [2]): 9% and 11%; Population Membrane Permeable-Phenotype (%) (HEK-293T; [2]): 3% and 4%; Population Mitochondria Different-Phenotype (%) (HEK-293T; [2]): 27% and 38%; Population Mitotic Cells (%) (HEK-293T; [2]): 44% and 25%; Population Normal (%) (HEK-293T; [2]): 90% and 88%; Population Pyknosed Nuclei (%) (HEK-293T; [2]): 13% and 14%; Population Tubulin-Different-Phenotype (%) (HEK-293T; [2]): 81% and 89%; Total Cell Count (HEK-293T; [2]): 660 and 604; Population Apoptotic (%) (HEK-293T; [3]): 28% and 24%; Population Fragmented Nuclei (%) (HEK-293T; [3]): 12% and 9%; Population Healthy Nuclei (%) (HEK-293T; [3]): 84% and 87%; Population Hoechst High Intensity Objects (%) (HEK-293T; [3]): 9%; Population Membrane Permeable-Phenotype (%) (HEK-293T; [3]): 4% and 3%; Population Mitochondria Different-Phenotype (%) (HEK-293T; [3]): 0% and 1%; Population Mitotic Cells (%) (HEK-293T; [3]): 72% and 75%; Population Normal (%) (HEK-293T; [3]): 90%; Population Pyknosed Nuclei (%) (HEK-293T; [3]): 2% and 3%; Population Tubulin-Different-Phenotype (%) (HEK-293T; [3]): 12% and 19%; Total Cell Count (HEK-293T; [3]): 2887 and 2005; Population Apoptotic (%) (HEK-293T; [4]): 46% and 56%; Population Fragmented Nuclei (%) (HEK-293T; [4]): 11% and 8%; Population Healthy Nuclei (%) (HEK-293T; [4]): 83% and 85%; Population Hoechst High Intensity Objects (%) (HEK-293T; [4]): 11%; Population Membrane Permeable-Phenotype (%) (HEK-293T; [4]): 5% and 4%; Population Mitochondria Different-Phenotype (%) (HEK-293T; [4]): 10% and 22%; Population Mitotic Cells (%) (HEK-293T; [4]): 53% and 43%; Population Normal (%) (HEK-293T; [4]): 88%; Population Pyknosed Nuclei (%) (HEK-293T; [4]): 5% and 6%; Population Tubulin-Different-Phenotype (%) (HEK-293T; [4]): 64% and 85%; Total Cell Count (HEK-293T; [4]): 1119 and 790; Population Healthy Nuclei (%) (U2OS; [5]): 70% and 88%; Population Hoechst High Intensity Objects (%) (U2OS; [5]): 0%; Population Membrane Permeable-Phenotype (%) (U2OS; [5]): 12% and 2%; Population Mitochondria Different-Phenotype (%) (U2OS; [5]): 4% and 0%; Population Mitotic Cells (%) (U2OS; [5]): 100% and 64%; Population Normal (%) (U2OS; [5]): 100%; Population Pyknosed Nuclei (%) (U2OS; [5]): 2% and 8%; Population Tubulin-Different-Phenotype (%) (U2OS; [5]): 54% and 83%; Population Apoptotic (%) (U2OS; [6]): 50% and 68%; Population Healthy Nuclei (%) (U2OS; [6]): 43% and 77%; Population Hoechst High Intensity Objects (%) (U2OS; [6]): 0%; Population Membrane Permeable-Phenotype (%) (U2OS; [6]): 25% and 15%; Population Mitochondria Different-Phenotype (%) (U2OS; [6]): 7% and 20%; Population Mitotic Cells (%) (U2OS; [6]): 50% and 31%; Population Normal (%) (U2OS; [6]): 100%; Population Pyknosed Nuclei (%) (U2OS; [6]): 16% and 15%; Population Tubulin-Different-Phenotype (%) (U2OS; [6]): 55% and 43%; Total Cell Count (U2OS; [6]): 62 and 186; Population Apoptotic (%) (U2OS; [1]): 84% and 57%; Population Healthy Nuclei (%) (U2OS; [1]): 91% and 65%; Population Hoechst High Intensity Objects (%) (U2OS; [1]): 0%; Population Membrane Permeable-Phenotype (%) (U2OS; [1]): 2% and 11%; Population Mitochondria Different-Phenotype (%) (U2OS; [1]): 0% and 5%; Population Mitotic Cells (%) (U2OS; [1]): 15% and 42%; Population Normal (%) (U2OS; [1]): 100%; Population Pyknosed Nuclei (%) (U2OS; [1]): 5% and 13%; Population Tubulin-Different-Phenotype (%) (U2OS; [1]): 79% and 44%; Population Apoptotic (%) (U2OS; [2]): 58% and 68%; Population Healthy Nuclei (%) (U2OS; [2]): 42% and 74%; Population Hoechst High Intensity Objects (%) (U2OS; [2]): 0%; Population Membrane Permeable-Phenotype (%) (U2OS; [2]): 22% and 10%; Population Mitochondria Different-Phenotype (%) (U2OS; [2]): 27% and 31%; Population Mitotic Cells (%) (U2OS; [2]): 41% and 31%; Population Normal (%) (U2OS; [2]): 100%; Population Pyknosed Nuclei (%) (U2OS; [2]): 23% and 20%; Population Tubulin-Different-Phenotype (%) (U2OS; [2]): 50% and 52%; Population Apoptotic (%) (U2OS; [3]): 50% and 62%; Population Healthy Nuclei (%) (U2OS; [3]): 71% and 90%; Population Hoechst High Intensity Objects (%) (U2OS; [3]): 0%; Population Membrane Permeable-Phenotype (%) (U2OS; [3]): 5% and 2%; Population Mitochondria Different-Phenotype (%) (U2OS; [3]): 3% and 0%; Population Mitotic Cells (%) (U2OS; [3]): 50% and 37%; Population Normal (%) (U2OS; [3]): 100%; Population Pyknosed Nuclei (%) (U2OS; [3]): 9% and 5%; Population Tubulin-Different-Phenotype (%) (U2OS; [3]): 58% and 86%; Population Apoptotic (%) (U2OS; [4]): 93% and 88%; Population Healthy Nuclei (%) (U2OS; [4]): 40% and 72%; Population Hoechst High Intensity Objects (%) (U2OS; [4]): 3% and 0%; Population Membrane Permeable-Phenotype (%) (U2OS; [4]): 27% and 11%; Population Mitochondria Different-Phenotype (%) (U2OS; [4]): 40% and 21%; Population Mitotic Cells (%) (U2OS; [4]): 6% and 11%; Population Normal (%) (U2OS; [4]): 96% and 99%; Population Pyknosed Nuclei (%) (U2OS; [4]): 27% and 21%; Population Tubulin-Different-Phenotype (%) (U2OS; [4]): 59% and 40%
